Results on 5 molecules are retold here after ChEMBL document CHEMBL1143832, “EDP-420, a bicyclolide (bridged bicyclic macrolide), is active against Mycobacterium avium” (Antimicrob Agents Chemother, 2007).

The subject of data set [1] is Mycobacterium avium. Kind of data set: Antimicrobial activity against macrolide-susceptible Mycobacterium avium by radiometric broth […] method. Format: functional. In outline:
(§1)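 MAC clinical blood isolates from AIDS patients; 5–10 colonies from 7H11 agar into 7H9 broth, inoculum ~5 × 10^4 CFU/ml by McFarland no. 1. Radiometric (BACTEC) broth […], T100 analysis. Controls: undiluted drug-free, 1:100 and 1:1,000 diluted inoculum, boiled-bacteria vial. Observation ~7 days. MIC range, MIC50 and MIC90 reported (susceptible n = 24; resistant n = 6).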

Data set [2] deals with Mycobacterium avium. Kind of data set: Antimicrobial activity against macrolide-resistant Mycobacterium avium radiometric broth […] method. The format is functional. In outline:
as §1

For data set [3], the system named is Mycobacterium avium complex sp. Put plainly: Antimicrobial activity against Mycobacterium avium complex 101 infected C57BL/6 beige mouse liver assessed as bacterial load at 100 mg/kg once daily 6 days a week for 4 weeks. The format is functional. In outline:
(§2)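 Female C57BL/6 beige mice, about 20 g, infected intravenously with about 3 × 10^7 MAC 101. Baseline mice harvested at 1 week, when treatment started: once daily, 6 days/week, for 4 weeks, alongside diluent-treated controls. Liver and spleen homogenized, diluted and plated on 7H10 agar, with CFU counted after 10 days at 37°C and expressed per gram. Student's t test.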

The test system is the same in data set [4]. Kind of data set: Antimicrobial activity against Mycobacterium avium complex 101 infected C57BL/6 beige mouse spleen assessed as bacterial load at 100 mg/kg once daily 6 days a week for 4 weeks. Format: functional. The method, boiled down: as §2
Data set [5] shares this test system. Put plainly: Antimicrobial activity against clarithromycin resistant-Mycobacterium avium complex 101 infected C57BL/6 beige mouse liver assessed as bacterial load at 100 mg/kg once daily 6 days a week for 4 weeks. Format: functional. The method, boiled down: (§3)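 Female beige mice (~20 g) infected intravenously with ~3 × 107 clarithromycin-resistant MAC 101 (from spleen of clarithromycin-treated MAC 101-infected mouse). Treatment started 1 week post-infection, once daily, 6 days/week, 4 weeks. Baseline mice harvested at 1 week; diluent-treated controls in parallel. Liver and spleen homogenized, diluted, plated on 7H10 agar, CFU counted after 10 days at 37°C. Mean CFU/g ± SEM.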

The test system is the same in data set [6]. Kind of data set: Antimicrobial activity against clarithromycin resistant-Mycobacterium avium complex 101 infected C57BL/6 beige mouse spleen assessed as bacterial load at 100 mg/kg once daily 6 days a week for 4 weeks. The format is functional. In outline: as §3
Data set [7] shares this test system. Kind of data set: Antimicrobial activity against Mycobacterium avium complex 101 infected C57BL/6 beige mouse liver assessed as bacterial load at 40 mg/kg once daily 6 days a week for 4 weeks. The format is functional. The method, boiled down:
as §2

The test system is the same in data set [8]. Kind of data set: Antimicrobial activity against Mycobacterium avium complex 101 infected C57BL/6 beige mouse spleen assessed as bacterial load at 40 mg/kg once daily 6 days a week for 4 weeks. The format is functional. In outline: as §2
The test system is the same in data set [9]. Put plainly: Antimicrobial activity against clarithromycin resistant-Mycobacterium avium complex 101 infected C57BL/6 beige mouse liver assessed as bacterial load at 40 mg/kg once daily 6 days a week for 4 weeks. Format: functional. The method, boiled down:
as §3

For data set [10] the test system is unchanged. Kind of data set: Antimicrobial activity against clarithromycin resistant-Mycobacterium avium complex 101 infected C57BL/6 beige mouse spleen assessed as bacterial load at 40 mg/kg once daily 6 days a week for 4 weeks. Format: functional. In outline:
as §3

Data set [11] shares this test system. Kind of data set: Antimicrobial activity against Mycobacterium avium complex 101 infected C57BL/6 beige mouse spleen assessed as bacterial load after 8 weeks. The format is functional.
Data set [12] has the same test system. Kind of data set: Antimicrobial activity against Mycobacterium avium complex 101 infected C57BL/6 beige mouse spleen assessed as bacterial load after 12 weeks. Format: functional.
Data set [13] is described as follows: Cmax in mouse serum at 15 mg/kg, po. The format is ADME, organism-based. Set-up: dose 15 mg/kg, route oral.
Data set [14] is described as follows: Tmax in mouse serum at 15 mg/kg, po. Set-up: dose 15 mg/kg, route oral. The format is ADME, organism-based.
The nature of data set [15]: Half life in mouse serum at 15 mg/kg, po. The format is ADME, organism-based. Details: dose 15 mg/kg, route oral.
The test system of data set [16] is Mycobacterium avium complex sp. Put plainly: Antibacterial activity against Mycobacterium avium complex 101 in U937 cells at 0.5 ug/ml after 4 days. As to conditions: U-937.

Converted amounts (≈) assume the structure as drawn. The source made the active and inactive calls. The calls are words filed in the database; no cut-off is given here.

As to `CC[C@H]1OC(=O)[C@H](C)[C@@H](O[C@H]2C[C@@](C)(OC)[C@@H](O)[C@H](C)O2)[C@H](C)[C@@H](O[C@@H]2O[C@H](C)C[C@H](N(C)C)[C@H]2O)[C@](C)(O)C[C@@H](C)CN(C)[C@H](C)[C@@H](O)[C@]1(C)O` [AZITHROMYCIN], in the data set on Mycobacterium avium [1], the MIC50 turned out to be 16 µg/mL (≈ 21.4 µM) and the MIC90 was 16 µg/mL (≈ 21.4 µM). In the data set with Mycobacterium avium [2], this molecule yielded an MIC of more than 512 µg/mL.
Molecule `CC[C@H]1OC(=O)[C@H](C)[C@@H](O[C@H]2C[C@@](C)(OC)[C@@H](O)[C@H](C)O2)[C@H](C)[C@@H](O[C@@H]2O[C@H](C)C[C@H](N(C)C)[C@H]2O)[C@](C)(OC)C[C@@H](C)C(=O)[C@H](C)[C@@H](O)[C@]1(C)O` [CLARITHROMYCIN] displayed an MIC50 in the data set on Mycobacterium avium [1] of 2 µg/mL (≈ 2.67 µM). The molecule also came in with an MIC90 with Mycobacterium avium [1] of 4 µg/mL (≈ 5.35 µM). Moreover, the MIC in the data set with Mycobacterium avium [2] was more than 64 µg/mL. Also, the CFU in data set [3] is on record as 2.8 10^7/g; in data set [4] it was 6.6 10^7/g; in data set [5], 2.8 10^8/g; in data set [6], 8 10^8/g.
Consider `O[C@@H](c1cc(C(F)(F)F)nc2c(C(F)(F)F)cccc12)[C@H]1CCCCN1` [MEFLOQUINE], for which the CFU is given as 1.8 10^7/g in data set [7], 4.8 10^7/g in [8], 2.9 10^7/g in data set [9] and 4.6 10^7/g in [10].
`CC[C@H]1OC(=O)[C@H](C)C(=O)[C@H](C)[C@@H](O[C@@H]2O[C@H](C)C[C@H](N(C)C)[C@H]2O)[C@@]2(C)C[C@@H](C)/C(=N\C(C)=O)[C@H](C)[C@@H](OC/C(=N\OCc3ccc(-n4cccn4)nc3)CO2)[C@]1(C)O` [MODITHROMYCIN] gave an MIC50 in the data set on Mycobacterium avium [1] of 4 µg/mL (≈ 4.76 µM). The same molecule had an MIC90 with Mycobacterium avium [1] of 8 µg/mL (≈ 9.51 µM). Moreover, in the data set on Mycobacterium avium [2], inhibition of growth (MIC) required 32 µg/mL (≈ 38 µM). In addition, the CFU in data set [3] is listed as 7.1 10^6/g; in data set [4], 1.2 10^7/g; in [5], 1.7 10^8/g; in [9], 2.5 10^8/g; in data set [6], 5.7 10^8/g; in data set [10], 2.7 10^8/g. The CFU is given as 2.3 10^5/g in data set [11] and 2.5 10^5/g in data set [12]. The molecule further returned a maximum concentration (Cmax) in [13] of 2500 ng/mL. Besides, the Tmax in data set [14] amounted to 1.5 h. Moreover, the half-life in data set [15] is 3.3 h. Further, in data set [16], the outcome was Active.
For `CC[C@H]1OC(=O)[C@H](C)C(=O)[C@H](C)[C@@H](O[C@@H]2O[C@H](C)C[C@H](N(C)C)[C@H]2O)[C@](C)(OC)C[C@@H](C)C(=O)[C@H](C)[C@H]2N(CCCCn3cnc(-c4cccnc4)c3)C(=O)O[C@]12C` [TELITHROMYCIN], in the data set with Mycobacterium avium [1], the MIC50 was determined as 32 µg/mL (≈ 39.4 µM) and the MIC90 was more than 64 µg/mL. In addition, the Cmax in data set [13] was found to be 5500 ng/mL. Moreover, the Tmax in data set [14] worked out at 1 h. Moreover, in [15], the half-life is 1.5 h.

The term MIC50 denotes the lowest concentration that inhibits either 50% of growth or 50% of the strains tested, depending on the study. Higher therefore signals lower susceptibility. The term MIC90 denotes the lowest concentration that inhibits either 90% of growth or 90% of the strains tested, depending on the study. Read a high MIC90 as lower susceptibility. For orientation: MIC means the least concentration at which growth counts as inhibited. The low end stands for greater potency, the high end for weaker potency. By Cmax is commonly meant the peak of the concentration-time curve. For orientation: Tmax means the time at which the peak concentration occurs. The term half-life denotes how long it takes for the measured level to halve.
